Results from ChEMBL document CHEMBL1137344, “Flavonoid dimers as bivalent modulators for P-glycoprotein-based multidrug resistance: synthetic apigenin homodimers linked with defined-length poly(ethylene glycol) spacers increase drug retention and enhance chemosensitivity in resistant cancer cells” (J Med Chem, 2006).
Activity calls are given as the source filed them. The rule behind the calls is not given here.

What was measured:
MDA-MB-435 [1] = experiment: Cytotoxicity against MDA435/LCC6 cells at 5 uM; assay type: functional, cell-based; conditions: Homo sapiens
MDA-MB-435 [2] = experiment: Effect on P-gp-mediated drug efflux in multidrug resistant MDA435/LCC6 cells assessed as relative fold in intracellular DOX accumulation at 10 uM; assay type: functional, Homo sapiens
How it was run: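 Resistant MDA435/LCC6 cells grown to confluence, preincubated 30 min at 37 °C in fresh DMEM with modulator (0–20 µM), then DOX added (final 20 µM) for 2 h at 37 °C. Cells trypsinized, washed in cold PBS, lysed in 0.3 N HCl/50% ethanol, sonicated, centrifuged. Supernatant fluorescence read at ex 470/em 585 nm. Mean ± SD of three independent experiments.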

MDA-MB-435 [3] = experiment: Reversal of vinblastine resistance in multidrug resistant MDA435/LCC6 cells by MTS assay; assay type: functional, cell-based; conditions: Homo sapiens
How it was run: (§1)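 Resistant MDA435/LCC6 cells, 4-day MTS assay of paclitaxel or vinblastine dose-response with dimers at 5 µM or monomers at 10 µM. Verapamil 5 µM as positive control, DMSO 0.05% as solvent control. IC50 from curves, triplicate, some repeated three times and averaged.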

MDA-MB-435 [4] = experiment: Reversal of paclitaxel resistance in multidrug resistant MDA435/LCC6 cells by MTS assay; assay type: functional, cell-based; conditions: Homo sapiens; how it was run: as §1
MDA-MB-435 [5] = experiment: Reversal potency of vinblastine resistance in multidrug resistant MDA435/LCC6 cells by MTS assay; assay type: functional; conditions: Homo sapiens, in the assay text read “doxorubicin” for “vinblastine”
MDA-MB-435 [6] = experiment: Reversal of DOX resistance in multidrug resistant MDA435/LCC6 cells by MTS assay at 10 uM; assay type: functional, cell-based; conditions: Homo sapiens
How it was run: (§2)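 MDA435/LCC6 MDR cells in DMEM with 10% FBS, 2000 cells/well, allowed to attach for 24 h. Anticancer drug was added in serial concentrations with or without modulator (dimers 5 µM, monomers 10 µM; 0.05% DMSO solvent control), then grown for 4 days at 37 °C, 5% CO2. MTS/PMS was added for 2 h and A490 read. Survival was taken relative to DMSO controls; IC60 for DOX, IC50 for the others; triplicate.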

MDA-MB-435 [7] = experiment: Cytotoxicity against MDA435/LCC6 cells at 10 uM; assay type: functional, cell-based; conditions: Homo sapiens
MDA-MB-435 [8] = experiment: Reversal of vinblastine resistance in multidrug resistant MDA435/LCC6 cells by MTS assay at 10 uM; assay type: functional, cell-based; conditions: Homo sapiens; how it was run: as §2
P388/ADR [9] = experiment: Reversal of DOX resistance in P388 ADR cells by MTS assay at 5 uM; assay type: functional, cell-based; conditions: Mus musculus
How it was run: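 P388/ADR cells: 3-day MTS assay of DOX dose-response with modulator at 5 µM, or 10 µM for monomers. Verapamil 5 µM and 0.05% DMSO as controls. IC50 from curves, triplicate points, mean ± SD of three independent experiments.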

MDA-MB-435 [10] = experiment: Antiproliferative activity against multidrug resistant MDA435/LCC6 cells in presence of 5 uM 1,13-bis[4'-((5,7-dihydroxy)-4H-chromen-4-on-2-yl)phenyl]-1,4,7,10,13-pentaoxatridecane by ELISA; assay type: functional, cell-based; conditions: Homo sapiens
How it was run: (§3)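 Resistant breast cells seeded 2000/well, allowed 24 h attachment, then exposed to anticancer-drug concentration series with or without 5 µM modulator for 4 days. MTS/PMS read at 490 nm after 2 h. IC50 from dose-response curves relative to 0.05% DMSO controls. RF = IC50 without modulator divided by IC50 with modulator.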

MDA-MB-435 [11] = experiment: Relative fold, IC50 in absence to presence of 1,13-bis[4'-((5,7-dihydroxy)-4H-chromen-4-on-2-yl)phenyl]-1,4,7,10,13-pentaoxatridecane in multidrug resistant MDA435/LCC6 cells; assay type: functional, Homo sapiens; how it was run: as §3
P388 [12] = experiment: Antiproliferative activity against P388 cells by ELISA; assay type: functional, cell-based; conditions: Mus musculus
How it was run: (§4)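 MTS/PMS proliferation assay: cells seeded 5000/well in RPMI 1640 with 10% FBS and penicillin/streptomycin at 37 °C, 5% CO2. Drug series added and cells grown 3 days. MTS/PMS added for 2 h at 37 °C, absorbance read at 490 nm. Survival relative to DMSO (0.05%) controls; IC50 from dose-response curves, at least triplicate.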

P388/ADR [13] = experiment: Antiproliferative activity against adriamycin resistant P388 cells by ELISA; assay type: functional, cell-based; conditions: Mus musculus; how it was run: as §4
P388/ADR [14] = experiment: Antiproliferative activity against adriamycin resistant P388 cells in presence of 5 uM 1,13-bis[4'-((5,7-dihydroxy)-4H-chromen-4-on-2-yl)phenyl]-1,4,7,10,13-pentaoxatridecane by ELISA; assay type: functional, cell-based; conditions: Mus musculus
How it was run: (§5)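 P388/ADR cells seeded 5000/well in RPMI 1640 with 10% FBS, given drug concentration series with or without 5 µM modulator for 3 days. MTS/PMS added for 2 h at 37 °C, absorbance at 490 nm. IC50 from dose-response curves versus 0.05% DMSO controls. RF = IC50 without modulator / IC50 with modulator.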

MDA-MB-435 [15] = experiment: Antiproliferative activity against multidrug resistant MDA435/LCC6 cells by ELISA; assay type: functional, cell-based; conditions: Homo sapiens
How it was run: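 MTS/PMS proliferation assay: cells seeded 2000/well, drugs added after 24 h attachment, growth 4 days in DMEM with 10% FBS at 37 °C, 5% CO2. MTS/PMS added for 2 h, absorbance read at 490 nm. Survival is taken relative to DMSO (0.05%) controls. IC50 is read from dose-response curves, at least triplicate, repeated twice.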

P388 [16] = experiment: Relative fold, IC50 in absence to presence of 1,13-bis[4'-((5,7-dihydroxy)-4H-chromen-4-on-2-yl)phenyl]-1,4,7,10,13-pentaoxatridecane in multidrug resistant P388 cells; assay type: functional, Mus musculus; how it was run: as §5
MDA-MB-435 [17] = experiment: Antiproliferative activity against MDA435/LCC6 cells by ELISA; assay type: functional, cell-based; conditions: Homo sapiens
MDA-MB-435 [18] = experiment: Relative fold, IC50 in absence to presence of verapamil in multidrug resistant MDA435/LCC6 cells; assay type: functional, Homo sapiens; how it was run: as §3
MDA-MB-435 [19] = experiment: Antiproliferative activity against multidrug resistant MDA435/LCC6 cells in presence of 5 uM verapamil by ELISA; assay type: functional, cell-based; conditions: Homo sapiens; how it was run: as §3

Row | IC50 (MDA-MB-435 [10]) [nM] | IC50 (P388 [12]) [nM] | IC50 (P388/ADR [13]) [nM] | IC50 (P388/ADR [14]) [nM] | IC50 (MDA-MB-435 [15]) [nM] | IC50 (MDA-MB-435 [17]) [nM] | SMILES | Activity (MDA-MB-435 [1]) | Activity (P388/ADR [9]) | Ratio IC50 (MDA-MB-435 [11]) | Ratio IC50 (P388 [16]) | further results
1 |  |  |  |  |  |  | O=c1cc(-c2ccc(OCCOCCOCCOc3ccc(-c4cc(=O)c5c(O)cc(O)cc5o4)cc3)cc2)oc2cc(O)cc(O)c12 | inactive |  |  |  | Activity (MDA-MB-435 [2]): 4; IC50 (MDA-MB-435 [3]): 0.87 nM; IC50 (MDA-MB-435 [4]): 21.5 nM; IC60 (MDA-MB-435 [5]): 1300 nM
2 |  |  |  |  |  |  | O=c1cc(-c2ccc(OCCOCCOc3ccc(-c4cc(=O)c5c(O)cc(O)cc5o4)cc3)cc2)oc2cc(O)cc(O)c12 | inactive |  |  |  | Activity (MDA-MB-435 [2]): 4.5; IC50 (MDA-MB-435 [3]): 0.61 nM; IC50 (MDA-MB-435 [4]): 19.9 nM; IC60 (MDA-MB-435 [5]): 1300 nM
3 |  |  |  |  |  |  | O=c1cc(-c2ccc(OCCOCCOCCOCCO)cc2)oc2cc(O)cc(O)c12 |  |  |  |  | Activity (MDA-MB-435 [6]): inactive; EC50 (MDA-MB-435 [4]): > 10000 nM; Activity (MDA-MB-435 [7]): inactive; Activity (MDA-MB-435 [8]): inactive
4 |  |  |  |  |  |  | O=c1cc(-c2ccc(OCCOCCOCCO)cc2)oc2cc(O)cc(O)c12 |  |  |  |  | Activity (MDA-MB-435 [6]): inactive; Activity (MDA-MB-435 [7]): inactive; Activity (MDA-MB-435 [8]): inactive
5 |  |  |  |  |  |  | O=c1cc(-c2ccc(OCCOCCOCCOCCOCCOCCOCCOCCOCCOc3ccc(-c4cc(=O)c5c(O)cc(O)cc5o4)cc3)cc2)oc2cc(O)cc(O)c12 | inactive | inactive |  |  | 
6 |  |  |  |  |  |  | O=c1cc(-c2ccc(OCCOCCOCCOCCOCCOCCOCCOCCOc3ccc(-c4cc(=O)c5c(O)cc(O)cc5o4)cc3)cc2)oc2cc(O)cc(O)c12 | inactive | inactive |  |  | 
7 |  |  |  |  |  |  | O=c1cc(-c2ccc(OCCOCCOCCOCCOCCOCCOCCOc3ccc(-c4cc(=O)c5c(O)cc(O)cc5o4)cc3)cc2)oc2cc(O)cc(O)c12 | inactive | inactive |  |  | 
8 |  |  |  |  |  |  | O=c1cc(-c2ccc(OCCOCCOCCOCCOCCOCCOc3ccc(-c4cc(=O)c5c(O)cc(O)cc5o4)cc3)cc2)oc2cc(O)cc(O)c12 | inactive | inactive |  |  | 
9 |  |  |  |  |  |  | O=c1cc(-c2ccc(OCCOCCOCCOCCOCCOc3ccc(-c4cc(=O)c5c(O)cc(O)cc5o4)cc3)cc2)oc2cc(O)cc(O)c12 | inactive | inactive |  |  | 
10 |  |  |  |  |  |  | O=c1cc(-c2ccc(OCCOc3ccc(-c4cc(=O)c5c(O)cc(O)cc5o4)cc3)cc2)oc2cc(O)cc(O)c12 | inactive | inactive |  |  | 
11 | 550 | 22 | 1740 | 123 | 4690 | 300 | COc1cccc2c1C(=O)c1c(O)c3c(c(O)c1C2=O)C[C@@](O)(C(=O)CO)C[C@@H]3O[C@H]1C[C@H](N)[C@H](O)[C@H](C)O1 [DOXORUBICIN] |  |  | 9 | 14 | Ratio IC50 (MDA-MB-435 [18]): 16; IC50 (MDA-MB-435 [19]): 300 nM
12 | 4.8 | 22 | 1640 | 30 | 105 | 2.9 | CC(=O)O[C@H]1C(=O)[C@@]2(C)[C@H]([C@H](OC(=O)c3ccccc3)[C@]3(O)C[C@H](OC(=O)[C@H](O)[C@@H](NC(=O)c4ccccc4)c4ccccc4)C(C)=C1C3(C)C)[C@]1(OC(C)=O)CO[C@@H]1C[C@@H]2O [PACLITAXEL] |  |  | 22 | 55 | Ratio IC50 (MDA-MB-435 [18]): 20; IC50 (MDA-MB-435 [19]): 5.2 nM
13 |  |  |  |  |  |  | COc1ccc(CCN(C)CCCC(C#N)(c2ccc(OC)c(OC)c2)C(C)C)cc1OC (stereo not drawn) [VERAPAMIL] |  |  |  |  | IC50 (MDA-MB-435 [3]): 0.25 nM; EC50 (MDA-MB-435 [4]): 700 nM; IC50 (MDA-MB-435 [4]): 5.2 nM
14 | 0.42 | 4.1 | 95 | 4.3 | 4.4 | 0.34 | CC[C@]1(O)C[C@@H]2CN(CCc3c([nH]c4ccccc34)[C@@](C(=O)OC)(c3cc4c(cc3OC)N(C)[C@H]3[C@@](O)(C(=O)OC)[C@H](OC(C)=O)[C@]5(CC)C=CCN6CC[C@]43[C@@H]65)C2)C1 [VINBLASTINE] |  |  | 10 | 22 | Ratio IC50 (MDA-MB-435 [18]): 15; IC50 (MDA-MB-435 [19]): 0.29 nM
15 | 0.63 | 2.2 | 299 | 4.5 | 26 | 0.29 | CC[C@]1(O)C[C@H]2CN(CCc3c([nH]c4ccccc34)[C@@](C(=O)OC)(c3cc4c(cc3OC)N(C=O)[C@H]3[C@@](O)(C(=O)OC)[C@H](OC(C)=O)[C@]5(CC)C=CCN6CC[C@]43[C@@H]65)C2)C1 [VINCRISTINE] |  |  | 41 | 66 | 

Row | SMILES | IC50 (MDA-MB-435 [10]) [nM] | IC50 (P388 [12]) [nM] | IC50 (P388/ADR [13]) [nM] | IC50 (P388/ADR [14]) [nM] | IC50 (MDA-MB-435 [15]) [nM] | IC50 (MDA-MB-435 [17]) [nM] | Activity (MDA-MB-435 [1]) | Activity (P388/ADR [9]) | Ratio IC50 (MDA-MB-435 [11]) | Ratio IC50 (P388 [16]) | further results
16 | O=C1c2c(O)ccc(O)c2C(=O)c2c(NCCNCCO)ccc(NCCNCCO)c21 [MITOXANTRONE] | 646 | 4.3 | 395 | 194 | 1440 | 0.35 |  |  | 2.2 | 2 | 
